Assay results pooled from the literature.
ALPI: Intestinal-type alkaline phosphatase (ALPI, Bos taurus, UniProt P19111)
LCK: Tyrosine-protein kinase Lck (LCK, Homo sapiens, UniProt P06239)
GRM2: Metabotropic glutamate receptor 2 (GRM2, Homo sapiens, UniProt Q14416)
Maob: Amine oxidase [flavin-containing] B (Maob, Rattus norvegicus, UniProt P19643)
EPHX2: Bifunctional epoxide hydrolase 2 (EPHX2, Homo sapiens, UniProt P34913)
NMUR1: Neuromedin-U receptor 1 (NMUR1, Homo sapiens, UniProt Q9HB89)

| Compound | target | assay | conditions | IC50 |
| --- | --- | --- | --- | --- |
| CCCCCCCCN1CC2=C(C1=O)C(c1ccc(O)cc1)NC(=O)N2 (stereo not shown) | ALPI | enzyme activity, inhibitor, absorbance | – | 8.23 µM |
| CNC(=O)c1cc2c(Oc3ccc(NC(=O)C4(C(=O)Nc5ccc(F)cc5)CC4)cc3)ccnc2cc1OC | LCK | enzyme activity, inhibitor, radiometric | – | 0.012 µM |
| O=C(Cc1cccc(Nc2ncnc3[nH]ccc23)c1)Nc1ccc(F)c(Cl)c1 | Proto-oncogene tyrosine-protein kinase receptor Ret (RET, Homo sapiens, UniProt P07949) | enzyme activity, inhibitor, mobility shift | – | > 20 µM |
| CC1=C(CC(=O)O)c2cc(F)ccc2/C1=C\c1ccc([S+](C)[O-])cc1 (stereo not shown) | Aldo-keto reductase family 1 member B1 (AKR1B1, Homo sapiens, UniProt P15121) | enzyme activity, inhibitor, absorbance | pH 6.2 | 0.3 µM |
| O=C1NC2=C(C(=O)N(Cc3ccccc3)C2)C(c2ccccc2O)N1 (stereo not shown) | ALPI | enzyme activity, inhibitor, absorbance | – | 7.67 µM |
| COc1ccc(-c2cc(C(N)=O)ncc2OCc2ccncc2)c(F)c1 | GRM2 | ion flux, antagonist | – | 0.033 µM |
| COc1ccc(-c2nsc(NC(=O)[C@@H]3C[C@H]3C)c2C)cc1 | GRM2 | calcium signal, antagonist | – | > 12.5 µM |
| CN(C)CC#Cc1ccc2[nH]c3c(c2c1)-c1nc(N)ncc1CCC3 | Dual specificity mitogen-activated protein kinase kinase 4 (MAP2K4, Homo sapiens, UniProt P45985) | enzyme activity, inhibitor, radiometric | – | > 10 µM |
| COc1ccc2cc(C=NN=C3CS(=O)(=O)N(C)c4ccccc43)c(Cl)nc2c1 | Maob | enzyme activity, inhibitor, fluorescence | – | 2.22 µM |
| Cc1ccc(C(=O)Nc2ccc(Oc3cc4cnn(C)c4cc3-c3cn[nH]c3)c(F)c2)c(=O)n1-c1ccc(F)cc1 | Proto-oncogene tyrosine-protein kinase receptor Ret (RET, Homo sapiens, UniProt P07949, C634W) | phosphorylation in cells, inhibitor, western blot | – | 2 µM |
| CC/C(=N\NC(=O)C(C)Nc1ccccc1)c1ccc(O)c(C)c1O (stereo not shown) | Serine/threonine-protein kinase LATS2 (LATS2, Homo sapiens, UniProt Q9NRM7) | enzyme activity, inhibitor | – | 0.00409 µM |
| CC(O)C(C)C(=O)N1CCC(NC(=O)Nc2ccc(OC(F)(F)F)c(F)c2)CC1 (stereo not shown) | EPHX2 | enzyme activity, inhibitor | – | 0.0001 µM |
| COc1ccc(-c2cc(C(N)=O)ncc2OCc2ccnc(C)c2)c(F)c1 | GRM2 | ion flux, antagonist | – | 0.059 µM |
| CC12CC3CC(C1)CC(NC(=O)Nc1ccccc1F)(C3)C2 | EPHX2 | enzyme activity, inhibitor, fluorescence | – | 0.0015 µM |
| O=C1NC2=C(C(=O)N(Cc3ccc(Cl)cc3)C2)C(c2ccc(O)cc2)N1 (stereo not shown) | ALPI | enzyme activity, inhibitor, absorbance | – | 5.35 µM |
| COc1cc2nccc(Oc3ccc(NC(=O)c4cc5c(n(-c6ccccc6)c4=O)CCCC5=O)nc3)c2cc1OC | LCK | enzyme activity in cells, inhibitor, ATP luminescence | – | > 0.1 µM |
| CNc1nc(C)nc(N[C@H]2CCC[C@@H](C(=O)NCc3ccc(C#N)cc3C(F)(F)F)C2)n1 | EPHX2 | enzyme activity, inhibitor | – | 0.0004 µM |
| CC(C)C[C@H](NC(=O)[C@H](Cc1ccccc1)NC(=O)[C@@H](N)Cc1ccc(O)cc1)C(=O)N[C@@H](Cc1ccccc1)C(=O)N[C@@H](CCCNC(=N)N)C(=O)N1CCC[C@H]1C(=O)N[C@@H](CCCNC(=N)N)C(=O)N[C@@H](CC(N)=O)C(N)=O | NMUR1 | ligand displacement, radioligand | cell membranes | 0.00066 µM |
| O=C1NC2=C(C(=O)N(c3ccc(F)cc3)C2)C(c2ccccc2O)N1 (stereo not shown) | ALPI | enzyme activity, inhibitor, absorbance | – | 6.54 µM |

| Compound | target | assay | conditions | IC50 |
| --- | --- | --- | --- | --- |
| COc1ccc(-c2cc(C(N)=O)ncc2OCc2ccc(F)nc2)c(F)c1 | GRM2 | ion flux, antagonist | – | 0.074 µM |
| O=C(Nc1ccccc1F)NC12CC3CC(CC(C3)C1)C2 | EPHX2 | enzyme activity, inhibitor, fluorescence | – | 0.0037 µM |
| COc1ccc2c(Oc3ccc4c(C(=O)Nc5ccccc5N)cccc4c3)ccnc2c1 | LCK | enzyme activity, inhibitor | – | > 0.5 µM |
| Cc1ccc2cc(C=NN=C3CS(=O)(=O)N(C)c4ccccc43)c(Cl)nc2c1 | Maob | enzyme activity, inhibitor, fluorescence | – | 1.05 µM |
| CC(C)(C)n1nc(-c2ccc3nc(OC4CC4)ccc3c2)c(C(N)=O)c1N | Mitogen-activated protein kinase kinase kinase 10 (MAP3K10, Homo sapiens, UniProt Q02779) | cell-free assay | – | > 10 µM |
| CCCCCCCCN1CC2=C(C1=O)C(c1ccccc1O)NC(=O)N2 (stereo not shown) | ALPI | enzyme activity, inhibitor, absorbance | – | 8.71 µM |
| Nc1ncc2c(n1)-c1c([nH]c3ccc(C#CC4CC4)cc13)CCCC2 | Phosphatidylinositol 5-phosphate 4-kinase type-2 gamma (PIP4K2C, Homo sapiens, UniProt Q8TBX8) | target engagement in cells, BRET | – | > 10 µM |
| CC(=NN=C1CS(=O)(=O)N(C)c2ccccc21)c1sccc1C | Maob | enzyme activity, inhibitor, fluorescence | – | 2.38 µM |
| COc1ccc(-c2cc(C(N)=O)ncc2OCc2noc(C)n2)c(F)c1 | GRM2 | ion flux, antagonist | – | 0.158 µM |
| Cc1ccc2nc(Cl)c(C=NN=C3CS(=O)(=O)N(C)c4ccccc43)cc2c1 | Maob | enzyme activity, inhibitor, fluorescence | – | 1.43 µM |
| COc1ccc(-c2cc(C(N)=O)ncc2OCc2ccn(C)n2)c(F)c1 | GRM2 | ion flux, antagonist | – | 0.021 µM |
| O=C1NC2=C(C(=O)N(Cc3ccc(F)cc3)C2)C(c2ccc(O)cc2)N1 (stereo not shown) | ALPI | enzyme activity, inhibitor, absorbance | – | 4.76 µM |
| CC(C)C[C@H](NC(=O)[C@H](Cc1ccccc1)NC(=O)[C@H](Cc1ccc(O)cc1)NC(=O)CNC(=O)[C@H](CCCNC(=N)N)NC(=O)[C@H](CO)NC(=O)[C@H](CCC(N)=O)NC(=O)[C@H](CO)NC(=O)[C@H](C)NC(=O)[C@H](Cc1ccccc1)NC(=O)[C@@H]1CCCN1C(=O)[C@H](CO)NC(=O)[C@H](CCC(N)=O)NC(=O)[C@H](Cc1ccccc1)NC(=O)[C@H](CCC(=O)O)NC(=O)[C@H](CCC(=O)O)NC(=O)[C@H](CC(=O)O)NC(=O)[C@@H](NC(=O)[C@H](CCCNC(=N)N)NC(=O)[C@@H](N)Cc1ccccc1)C(C)C)C(=O)N[C@@H](Cc1ccccc1)C(=O)N[C@@H](CCCNC(=N)N)C(=O)N1CCC[C@H]1C(=O)N[C@@H](CCCNC(=N)N)C(=O)N[C@@H](CC(N)=O)C(N)=O | NMUR1 | ligand displacement, radioligand | cell membranes | 0.00011 µM |
| CC(=NN=C1CS(=O)(=O)N(C)c2ccccc21)c1cc(Cl)sc1Cl | Maob | enzyme activity, inhibitor, fluorescence | – | 2.58 µM |
| Cc1cnc(-c2ccc(-c3ccc(NC(=O)Nc4c(F)cc(F)cc4F)cc3F)c3c2C(=O)NC3)[nH]1 | LCK | enzyme activity, inhibitor | – | 0.0007 µM |
| O=C(CCCCCCCCc1ccc(O)cc1)c1c(O)cccc1O | EPHX2 | enzyme activity, inhibitor, fluorescence | – | 18.6 µM |
| COc1ccc(-c2cc(C(N)=O)ncc2OCc2cnc(OC)nc2)c(F)c1 | GRM2 | ion flux, antagonist | – | 0.261 µM |
| CCC(CC12CC3CC(CC(C3)C1)C2)NC(=O)Nc1ccccc1F (stereo not shown) | EPHX2 | enzyme activity, inhibitor, fluorescence | – | 0.631 µM |
